Laboratory results as given in ChEMBL document CHEMBL1165950, “Design and synthesis of new potent anticancer pyrazoles with high FLT3 kinase inhibitory selectivity” (Bioorg Med Chem, 2010).

Assays:
Type in all cases: functional
[1] = test system: SF-539; experiment: Cytotoxicity against human SF539 cells assessed as cell growth at 10 uM; conditions: read-out: Activity
Outline: (§1)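 NCI-60 screen: cells grown in RPMI 1640 with 5% FBS and 2 mM L-glutamine, plated at 5000–40,000 cells/well according to doubling time, and preincubated 24 h at 37 °C, 5% CO2. The single 10 µM dose (DMSO stock) was added, then incubated 48 h. Cells were TCA-fixed and stained with 0.4% SRB, read at 515 nm, and growth % calculated against time-zero and control plates.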

[2] = test system: SNB-19; experiment: Cytotoxicity against human SNB19 cells assessed as cell growth at 10 uM; conditions: read-out: Activity; outline: as §1
[3] = test system: SNB-75; experiment: Cytotoxicity against human SNB75 cells assessed as cell growth at 10 uM; conditions: read-out: Activity; outline: as §1
[4] = test system: U-251; experiment: Cytotoxicity against human U251 cells assessed as cell growth at 10 uM; conditions: read-out: Activity; outline: as §1
[5] = test system: LOX IMVI; experiment: Cytotoxicity against human LOXIMVI cells assessed as cell growth at 10 uM; conditions: read-out: Activity; outline: as §1
[6] = test system: Malme-3M; experiment: Cytotoxicity against human MALME-3M cells assessed as cell growth at 10 uM; conditions: read-out: Activity; outline: as §1
[7] = test system: M14; experiment: Cytotoxicity against human M14 cells assessed as cell growth at 10 uM; conditions: read-out: Activity; outline: as §1
[8] = test system: MDA-MB-435; experiment: Cytotoxicity against human MDA-MB-435 cells assessed as cell growth at 10 uM; conditions: read-out: Activity; outline: as §1
[9] = test system: SK-MEL-2; experiment: Cytotoxicity against human SK-MEL-2 cells assessed as cell growth at 10 uM; conditions: read-out: Activity; outline: as §1
[10] = test system: SK-MEL-28; experiment: Cytotoxicity against human SK-MEL-28 cells assessed as cell growth at 10 uM; conditions: read-out: Activity; outline: as §1
[11] = test system: SK-MEL-5; experiment: Cytotoxicity against human SK-MEL-5 cells assessed as cell growth at 10 uM; conditions: read-out: Activity; outline: as §1
[12] = test system: UACC-257; experiment: Cytotoxicity against human UACC257 cells assessed as cell growth at 10 uM; conditions: read-out: Activity; outline: as §1
[13] = test system: UACC-62; experiment: Cytotoxicity against human UACC62 cells assessed as cell growth at 10 uM; conditions: read-out: Activity; outline: as §1
[14] = test system: IGROV-1; experiment: Cytotoxicity against human IGROV1 cells assessed as cell growth at 10 uM; conditions: read-out: Activity
Outline: (§2)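 Single-dose NCI-60 screen at 10 µM. Cells were grown in RPMI 1640 with 5% FBS and 2 mM L-glutamine, then treated for 48 h at 37 °C. Protein was measured by SRB staining with absorbance at 515 nm. Percentage growth was recorded, and inhibition percentage was calculated as 100 minus growth percentage.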

[15] = test system: OVCAR-3; experiment: Cytotoxicity against human OVCAR-3 cells assessed as cell growth at 10 uM; conditions: read-out: Activity; outline: as §1
[16] = test system: OVCAR-4; experiment: Cytotoxicity against human OVCAR4 cells assessed as cell growth at 10 uM; conditions: read-out: Activity; outline: as §1
[17] = test system: OVCAR-5; experiment: Cytotoxicity against human OVCAR5 cells assessed as cell growth at 10 uM; conditions: read-out: Activity; outline: as §1
[18] = test system: OVCAR-8; experiment: Cytotoxicity against human OVCAR8 cells assessed as cell growth at 10 uM; conditions: read-out: Activity; outline: as §1
[19] = test system: NCI/ADR-RES; experiment: Cytotoxicity against human NCI/ADR-RES cells assessed as cell growth at 10 uM; conditions: read-out: Activity; outline: as §1
[20] = test system: SK-OV-3; experiment: Cytotoxicity against human SKOV3 cells assessed as cell growth at 10 uM; conditions: read-out: Activity; outline: as §1
[21] = test system: 786-0; experiment: Cytotoxicity against human 786-0 cells assessed as cell growth at 10 uM; conditions: read-out: Activity; outline: as §2
[22] = test system: A498; experiment: Cytotoxicity against human A498 cells assessed as cell growth at 10 uM; conditions: read-out: Activity; outline: as §2
[23] = test system: ACHN; experiment: Cytotoxicity against human ACHN cells assessed as cell growth at 10 uM; conditions: read-out: Activity; outline: as §2
[24] = test system: CAKI-1; experiment: Cytotoxicity against human Caki1 cells assessed as cell growth at 10 uM; conditions: read-out: Activity; outline: as §2
[25] = test system: RXF 393; experiment: Cytotoxicity against human RXF393 cells assessed as cell growth at 10 uM; conditions: read-out: Activity; outline: as §1
[26] = test system: SN12C; experiment: Cytotoxicity against human SN12C cells assessed as cell growth at 10 uM; conditions: read-out: Activity; outline: as §1
[27] = test system: TK-10; experiment: Cytotoxicity against human TK10 cells assessed as cell growth at 10 uM; conditions: read-out: Activity; outline: as §1
[28] = test system: UO-31; experiment: Cytotoxicity against human UO31 cells assessed as cell growth at 10 uM; conditions: read-out: Activity; outline: as §1
[29] = test system: PC-3; experiment: Cytotoxicity against human PC3 cells assessed as cell growth at 10 uM; conditions: read-out: Activity; outline: as §1
[30] = test system: DU-145; experiment: Cytotoxicity against human DU145 cells assessed as cell growth at 10 uM; conditions: read-out: Activity; outline: as §2
[31] = test system: MCF7; experiment: Cytotoxicity against human MCF7 cells assessed as cell growth at 10 uM; conditions: read-out: Activity; outline: as §1
[32] = test system: MDA-MB-231; experiment: Cytotoxicity against human MDA-MB-231 cells assessed as cell growth at 10 uM; conditions: read-out: Activity; outline: as §1
[33] = Cytotoxicity against human Hs 578T cells assessed as cell growth at 10 uM; conditions: read-out: Activity; outline: as §2
[34] = test system: BT-549; experiment: Cytotoxicity against human BT549 cells assessed as cell growth at 10 uM; conditions: read-out: Activity; outline: as §2
[35] = test system: T47D; experiment: Cytotoxicity against human T47D cells assessed as cell growth at 10 uM; conditions: read-out: Activity; outline: as §1
[36] = test system: MDA-MB-468; experiment: Cytotoxicity against human MDA-MB-468 cells assessed as cell growth at 10 uM; conditions: read-out: Activity; outline: as §1
[37] = Growth inhibition of human NCI60 cells at 10 uM after 48 hrs by sulforhodamine B assay relative to control; conditions: NCI60, 48 h, read-out: GI
Outline: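 Single-dose NCI screen at 10 µM across the 60-line panel, 48 h exposure at 37 °C after a 24 h preincubation. Adherent cells were fixed with cold TCA and stained with 0.4% SRB, and absorbance was read at 515 nm. Inhibition % was taken as 100 minus growth %, and the mean across all lines was reported.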

[38] = test system: CCRF-CEM; experiment: Cytotoxicity against human CCRF-CEM cells assessed as cell growth at 10 uM; conditions: read-out: Activity; outline: as §2
[39] = test system: HL-60(TB); experiment: Cytotoxicity against human HL-60(TB) cells assessed as cell growth at 10 uM; conditions: read-out: Activity
Outline: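 NCI 60-cell panel screen at a single concentration of 10 µM. Cells are grown in RPMI 1640 with 5% FBS and 2 mM L-glutamine and read by SRB protein staining at 515 nm. Percent growth is measured relative to time-zero and untreated controls; inhibition % is 100 minus growth %.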

[40] = test system: K562; experiment: Cytotoxicity against human K562 cells assessed as cell growth at 10 uM; conditions: read-out: Activity; outline: as §2
[41] = test system: MOLT-4; experiment: Cytotoxicity against human MOLT4 cells assessed as cell growth at 10 uM; conditions: read-out: Activity; outline: as §1
[42] = Cytotoxicity against human […] cells assessed as cell growth at 10 uM; conditions: read-out: Activity; outline: as §1
[43] = test system: SR; experiment: Cytotoxicity against human SR cells assessed as cell growth at 10 uM; conditions: read-out: Activity; outline: as §1
[44] = test system: A549; experiment: Cytotoxicity against human A549 cells assessed as cell growth at 10 uM; conditions: read-out: Activity; outline: as §2
[45] = test system: EKVX; experiment: Cytotoxicity against human EKVX cells assessed as cell growth at 10 uM; conditions: read-out: Activity; outline: as §2
[46] = test system: HOP-62; experiment: Cytotoxicity against human HOP62 cells assessed as cell growth at 10 uM; conditions: read-out: Activity; outline: as §2
[47] = test system: HOP-92; experiment: Cytotoxicity against human HOP92 cells assessed as cell growth at 10 uM; conditions: read-out: Activity; outline: as §2
[48] = test system: NCI-H226; experiment: Cytotoxicity against human NCI-H226 cells assessed as cell growth at 10 uM; conditions: read-out: Activity; outline: as §1
[49] = test system: NCI-H23; experiment: Cytotoxicity against human NCI-H23 cells assessed as cell growth at 10 uM; conditions: read-out: Activity; outline: as §1
[50] = test system: NCI-H322M; experiment: Cytotoxicity against human NCI-H322M cells assessed as cell growth at 10 uM; conditions: read-out: Activity; outline: as §1
[51] = test system: NCI-H460; experiment: Cytotoxicity against human NCI-H460 cells assessed as cell growth at 10 uM; conditions: read-out: Activity; outline: as §1
[52] = test system: NCI-H522; experiment: Cytotoxicity against human NCI-H522 cells assessed as cell growth at 10 uM; conditions: read-out: Activity; outline: as §1
[53] = test system: COLO 205; experiment: Cytotoxicity against human COLO205 cells assessed as cell growth at 10 uM; conditions: read-out: Activity; outline: as §2
[54] = test system: HCC 2998; experiment: Cytotoxicity against human HCC2998 cells assessed as cell growth at 10 uM; conditions: read-out: Activity; outline: as §2
[55] = test system: HCT-116; experiment: Cytotoxicity against human HCT116 cells assessed as cell growth at 10 uM; conditions: read-out: Activity; outline: as §2
[56] = test system: HCT-15; experiment: Cytotoxicity against human HCT15 cells assessed as cell growth at 10 uM; conditions: read-out: Activity; outline: as §2
[57] = test system: HT-29; experiment: Cytotoxicity against human HT-29 cells assessed as cell growth at 10 uM; conditions: read-out: Activity; outline: as §2
[58] = test system: KM12; experiment: Cytotoxicity against human KM12 cells assessed as cell growth at 10 uM; conditions: read-out: Activity; outline: as §1
[59] = test system: SW-620; experiment: Cytotoxicity against human SW620 cells assessed as cell growth at 10 uM; conditions: read-out: Activity; outline: as §1
[60] = test system: SF-268; experiment: Cytotoxicity against human SF268 cells assessed as cell growth at 10 uM; conditions: read-out: Activity; outline: as §1
[61] = test system: SF-295; experiment: Cytotoxicity against human SF295 cells assessed as cell growth at 10 uM; conditions: read-out: Activity; outline: as §1

COc1cc(C)cc(-c2nn(CC#N)cc2-c2ccnc(-c3ccc(C(C)=O)cc3)c2)c1
growth at 10 µM [1]: 81.9%
growth at 10 µM [2]: 92.2%
growth at 10 µM [3]: 46.4%
growth at 10 µM [4]: 91.8%
growth at 10 µM [5]: 78.1%
growth at 10 µM [6]: 139%
growth at 10 µM [7]: 103%
growth at 10 µM [8]: 70%
growth at 10 µM [9]: 89.1%
growth at 10 µM [10]: 75.4%
growth at 10 µM [11]: 39.7%
growth at 10 µM [12]: 82.7%
growth at 10 µM [13]: 64.6%
growth at 10 µM [14]: 101%
growth at 10 µM [15]: 108%
growth at 10 µM [16]: 58.6%
growth at 10 µM [17]: 108%
growth at 10 µM [18]: 80.6%
growth at 10 µM [19]: 73.8%
growth at 10 µM [20]: 89%
growth at 10 µM [21]: 93.9%
growth at 10 µM [22]: 93%
growth at 10 µM [23]: 73.8%
growth at 10 µM [24]: 87.2%
growth at 10 µM [25]: 78.9%
growth at 10 µM [26]: 83.6%
growth at 10 µM [27]: 95.2%
growth at 10 µM [28]: 79.1%
growth at 10 µM [29]: 82.9%
growth at 10 µM [30]: 113%
growth at 10 µM [31]: 27.6%
growth at 10 µM [32]: 73.8%
growth at 10 µM [33]: 83.8%
growth at 10 µM [34]: 93.5%
growth at 10 µM [35]: 33.5%
growth at 10 µM [36]: 11.3%
inhibition of growth at 10 µM [37]: 18.2%
growth at 10 µM [38]: 92.6%
growth at 10 µM [39]: 98.3%
growth at 10 µM [40]: 70.6%
growth at 10 µM [41]: 75.8%
growth at 10 µM [42]: 82.9%
growth at 10 µM [43]: 78.4%
growth at 10 µM [44]: 67.1%
growth at 10 µM [45]: 104%
growth at 10 µM [46]: 94.4%
growth at 10 µM [47]: 81.7%
growth at 10 µM [48]: 78.3%
growth at 10 µM [49]: 78.9%
growth at 10 µM [50]: 102%
growth at 10 µM [51]: 106%
growth at 10 µM [52]: 66.6%
growth at 10 µM [53]: 66.8%
growth at 10 µM [54]: 76.8%
growth at 10 µM [55]: 76.6%
growth at 10 µM [56]: 68.7%
growth at 10 µM [57]: 79%
growth at 10 µM [58]: 87.9%
growth at 10 µM [59]: 94.7%
growth at 10 µM [60]: 110%
growth at 10 µM [61]: 103%
